The results in this text go back to ChEMBL document CHEMBL4350961, “Discovery of Pyrrolo[3,2- d]pyrimidin-4-one Derivatives as a New Class of Potent and Cell-Active Inhibitors of P300/CBP-Associated Factor Bromodomain” (J Med Chem, 2019).

The structures appear in SMILES notation. Activity calls are given as the source filed them. The rule behind the calls is not given here.

For experiment [1], the target named is Protein kinase C zeta type (Homo sapiens) (UniProt Q05513). The experiment can be described thus: Inhibition of recombinant human PKCzeta (2 to end residues) at 10 uM using ERMRPRKRQGSVRRRV as substrate measured after 40 mins in presence of [gamma33P]ATP by scintillation counting method.
The subject of experiment [2] is PI3-kinase p110-alpha/p85-alpha (Homo sapiens), P27986+P42336 [E542K]. Nature of the experiment: Inhibition of recombinant full-length mouse PI3K p110alpha/p85alpha E542K mutant at 10 uM using phosphatidylinositol-4, 5-bisphosphate as substrate measured after 40 mins by HTRF assay. It is filed as protein-complex assay. (In general: In TR-FRET formats the signal depends on donor and acceptor labels being close together.)

Experiment [3] concerns the target Testis-specific serine/threonine-protein kinase 2 (Homo sapiens) (UniProt Q96PF2). The experiment can be described thus: Inhibition of recombinant full-length human TSSK2 at 10 uM using KKKVSRSGLYRSPSMPENLNRPR as substrate measured after 40 mins in presence of [gamma33P]ATP by scintillation counting method.
For experiment [4], the target named is Cyclin-dependent kinase 5/CDK5 activator 1 (Homo sapiens) (UniProt Q00535+Q15078). Nature of the experiment: Inhibition of recombinant full-length human CDK5/p25 at 10 uM using histone H1 as substrate measured after 40 mins in presence of [gamma33P]ATP by scintillation counting method. It is filed as protein-complex assay.
The species entered for a further experiment is Mus musculus. The experiment can be described thus: Inhibition of recombinant full-length mouse PI3K p110alpha/p85alpha E545K mutant at 10 uM using phosphatidylinositol-4, 5-bisphosphate as substrate measured after 40 mins by HTRF assay.
Experiment [5] concerns the target Serine/threonine-protein kinase DCLK3 (Homo sapiens) (UniProt Q9C098). Nature of the experiment: Inhibition of recombinant human DCAMKL3 (345 to end residues) at 10 uM using KKLNRTLSFAEPG as substrate measured after 40 mins in presence of [gamma33P]ATP by scintillation counting method.
Experiment [6] deals with Mast/stem cell growth factor receptor Kit (Homo sapiens), P10721 [V654A]. Nature of the experiment: Inhibition of recombinant human c-Kit V654A mutant (544 to end residues) at 10 uM using GGMEDIYFEFMGGKKK as substrate measured after 40 mins in presence of [gamma33P]ATP by scintillation counting method.
Mast/stem cell growth factor receptor Kit (Homo sapiens), P10721 [V654A], sequence (P10721 whole entry V654A): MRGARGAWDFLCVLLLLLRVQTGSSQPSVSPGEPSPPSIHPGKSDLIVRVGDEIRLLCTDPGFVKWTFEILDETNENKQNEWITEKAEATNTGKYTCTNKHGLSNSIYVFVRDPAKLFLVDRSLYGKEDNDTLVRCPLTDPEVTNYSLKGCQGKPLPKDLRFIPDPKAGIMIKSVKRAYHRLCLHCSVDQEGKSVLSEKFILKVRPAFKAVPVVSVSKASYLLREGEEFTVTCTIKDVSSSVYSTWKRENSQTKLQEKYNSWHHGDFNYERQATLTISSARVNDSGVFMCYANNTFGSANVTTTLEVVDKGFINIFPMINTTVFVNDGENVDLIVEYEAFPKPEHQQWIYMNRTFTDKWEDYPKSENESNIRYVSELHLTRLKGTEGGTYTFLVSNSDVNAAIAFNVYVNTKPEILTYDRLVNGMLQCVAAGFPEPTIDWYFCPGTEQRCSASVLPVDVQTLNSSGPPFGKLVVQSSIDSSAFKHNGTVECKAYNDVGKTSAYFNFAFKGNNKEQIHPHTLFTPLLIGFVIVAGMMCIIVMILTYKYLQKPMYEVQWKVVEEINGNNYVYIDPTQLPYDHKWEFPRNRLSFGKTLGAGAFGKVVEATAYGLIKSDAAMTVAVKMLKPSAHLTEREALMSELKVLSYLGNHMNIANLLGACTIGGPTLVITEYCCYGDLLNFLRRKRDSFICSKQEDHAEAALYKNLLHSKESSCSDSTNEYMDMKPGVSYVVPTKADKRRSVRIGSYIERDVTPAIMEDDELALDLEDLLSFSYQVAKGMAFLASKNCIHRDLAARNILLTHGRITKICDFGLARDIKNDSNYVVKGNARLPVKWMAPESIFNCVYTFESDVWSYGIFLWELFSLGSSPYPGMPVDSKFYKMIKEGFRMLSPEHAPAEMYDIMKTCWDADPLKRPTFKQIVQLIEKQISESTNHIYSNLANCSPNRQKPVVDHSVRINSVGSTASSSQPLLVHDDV
In experiment [7] the test system is Serine/threonine-protein kinase Chk2 (Homo sapiens), O96017 [I157T]. Nature of the experiment: Inhibition of recombinant human CHK2 I157T mutant (5 to end residues) at 10 uM using KKKVSRSGLYRSPSMPENLNRPR as substrate measured after 40 mins in presence of [gamma33P]ATP by scintillation counting method.
Experiment [8] concerns the target Citron Rho-interacting kinase (Homo sapiens) (UniProt O14578). Nature of the experiment: Inhibition of recombinant human CRIK at 10 uM using KKLRRTLSVA as substrate measured after 120 mins in presence of [gamma33P]ATP by scintillation counting method.
Experiment [9] addresses Serine/threonine-protein kinase PLK1 (Homo sapiens) (UniProt P53350). Nature of the experiment: Inhibition of recombinant full-length human Plk1 at 10 uM using casein as substrate measured after 40 mins in presence of [gamma33P]ATP by scintillation counting method.
Experiment [10] concerns the target Mitogen-activated protein kinase kinase kinase 7 (Homo sapiens) (UniProt O43318). The experiment can be described thus: Inhibition of human TAK1 (1 to 303 residues) using casein as substrate measured after 40 mins in presence of [gamma33P]ATP by scintillation counting method.
The species named for another experiment is Homo sapiens. Nature of the experiment: Inhibition of recombinant full-length human PKBalpha […] mutant at 10 uM using GRPRTSSFAEGKK as substrate measured after 40 mins in presence of [gamma33P]ATP by scintillation counting method.
Experiment [11] concerns the target Serine/threonine-protein kinase WNK2 (Homo sapiens) (UniProt Q9Y3S1). Nature of the experiment: Inhibition of human WNK2 (166 to 489 residues) using myelin basic protein as substrate measured after 40 mins in presence of [gamma33P]ATP by scintillation counting method.
Experiment [12] addresses Insulin receptor-related protein (Homo sapiens) (UniProt P14616). The experiment can be described thus: Inhibition of recombinant human IRR (943 to 1266 residues) at 10 uM using myelin basic protein as substrate measured after 40 mins in presence of [gamma33P]ATP by scintillation counting method.
In experiment [13] the target is Myotonin-protein kinase (Homo sapiens) (UniProt Q09013). Nature of the experiment: Inhibition of recombinant human DMPK (1 to 549 residues) at 10 uM using KKSRGDYMTMQIG as substrate measured after 40 mins in presence of [gamma33P]ATP by scintillation counting method.
Experiment [14] concerns Hepatocyte growth factor receptor (Homo sapiens), P08581 [M1250T]. The experiment can be described thus: Inhibition of recombinant human MET A1209G/V1290L/M1268T mutant (974 to end residues) at 10 uM using KKKGQEEEYVFIE as substrate measured after 40 mins in presence of [gamma33P]ATP by scintillation counting method.
The target of experiment [15] is FKBP12A/mTOR (Homo sapiens) (UniProt P62942+P42345). Nature of the experiment: Inhibition of recombinant full-length human mTOR/FKBP12 at 10 uM measured after 40 mins in presence of [gamma33P]ATP by scintillation counting method. It is filed as protein-complex assay.
The target in experiment [16] is Dual specificity protein kinase CLK4 (Homo sapiens) (UniProt Q9HAZ1). The experiment can be described thus: Inhibition of recombinant human CLK4 (128 to end residues) at 10 uM using YRRAAVPPSPSLSRHSSPHQS(p)EDEEE as substrate measured after 40 mins in presence of [gamma33P]ATP by scintillation counting method.
Experiment [17] concerns Hepatocyte growth factor receptor (Homo sapiens), P08581 [Y1230C]. Nature of the experiment: Inhibition of recombinant human MET A1209G/V1290L/Y1248C mutant (974 to end residues) at 10 uM using KKKGQEEEYVFIE as substrate measured after 40 mins in presence of [gamma33P]ATP by scintillation counting method.
For experiment [18], the system named is Phosphorylase b kinase gamma catalytic chain, liver/testis isoform (Homo sapiens), P15735 [F290L]. The experiment can be described thus: Inhibition of recombinant human PhKgamma2 F290L mutant (1 to 301 residues) at 10 uM using KKLNRTLSFAEPG as substrate measured after 40 mins in presence of [gamma33P]ATP by scintillation counting method.
Phosphorylase b kinase gamma catalytic chain, liver/testis isoform (Homo sapiens), P15735 [F290L], sequence (P15735 whole entry F290L, the tested form may be a part, canonical isoform): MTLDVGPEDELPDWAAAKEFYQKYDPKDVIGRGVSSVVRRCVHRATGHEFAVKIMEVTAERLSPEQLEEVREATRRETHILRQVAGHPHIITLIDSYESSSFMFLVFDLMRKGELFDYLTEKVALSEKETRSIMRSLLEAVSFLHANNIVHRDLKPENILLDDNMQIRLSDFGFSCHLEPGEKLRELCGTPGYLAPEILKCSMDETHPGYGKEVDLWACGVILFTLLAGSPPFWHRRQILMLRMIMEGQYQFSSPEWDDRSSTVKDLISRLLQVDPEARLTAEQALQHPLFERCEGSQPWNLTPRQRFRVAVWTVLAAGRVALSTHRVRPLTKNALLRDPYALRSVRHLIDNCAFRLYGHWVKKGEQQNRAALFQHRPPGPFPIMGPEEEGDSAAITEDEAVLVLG
The target of experiment [19] is Calcium/calmodulin-dependent protein kinase type IV (Homo sapiens) (UniProt Q16566). Nature of the experiment: Inhibition of recombinant full-length human CaMK4 at 10 uM using calmodulin as substrate measured after 40 mins in presence of [gamma33P]ATP by scintillation counting method.
Calcium/calmodulin-dependent protein kinase type IV (Homo sapiens), sequence (Q16566 whole entry): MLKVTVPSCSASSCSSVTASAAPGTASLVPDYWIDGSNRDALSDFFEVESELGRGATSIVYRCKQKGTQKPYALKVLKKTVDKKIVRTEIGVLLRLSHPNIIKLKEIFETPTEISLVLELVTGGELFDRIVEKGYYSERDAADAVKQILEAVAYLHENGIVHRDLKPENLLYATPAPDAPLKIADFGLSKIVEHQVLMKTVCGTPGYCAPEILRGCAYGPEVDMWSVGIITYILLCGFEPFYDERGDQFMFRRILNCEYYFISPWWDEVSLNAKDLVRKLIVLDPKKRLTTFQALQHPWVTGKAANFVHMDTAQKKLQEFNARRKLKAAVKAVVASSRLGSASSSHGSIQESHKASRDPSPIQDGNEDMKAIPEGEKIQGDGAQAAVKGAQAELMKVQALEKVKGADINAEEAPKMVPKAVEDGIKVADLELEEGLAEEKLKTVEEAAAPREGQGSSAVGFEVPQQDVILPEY
Experiment [20] concerns the target Histone acetyltransferase KAT2A (Homo sapiens, UniProt Q92830). Nature of the experiment: Binding affinity to human N-terminal His-tagged GCN5 assessed as change in melting temperature at 10 uM by SYPRO orange dye-based fluorescence assay. The procedure, abridged:
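Thermal shift with His-tagged human bromodomain at 2 μM final in 10 mM HEPES pH 7.5, 500 mM NaCl. Compound at 10 μM final with 0.1% DMSO; SYPRO Orange at 1:1000. Equilibrated 3 min at 25 °C, then heated from 25 to 95 °C at 1 °C/min. Melting temperature shift taken from fluorescence; at least duplicate.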

Insulin receptor-related protein (Homo sapiens), sequence (P14616 27-742 limits assumed): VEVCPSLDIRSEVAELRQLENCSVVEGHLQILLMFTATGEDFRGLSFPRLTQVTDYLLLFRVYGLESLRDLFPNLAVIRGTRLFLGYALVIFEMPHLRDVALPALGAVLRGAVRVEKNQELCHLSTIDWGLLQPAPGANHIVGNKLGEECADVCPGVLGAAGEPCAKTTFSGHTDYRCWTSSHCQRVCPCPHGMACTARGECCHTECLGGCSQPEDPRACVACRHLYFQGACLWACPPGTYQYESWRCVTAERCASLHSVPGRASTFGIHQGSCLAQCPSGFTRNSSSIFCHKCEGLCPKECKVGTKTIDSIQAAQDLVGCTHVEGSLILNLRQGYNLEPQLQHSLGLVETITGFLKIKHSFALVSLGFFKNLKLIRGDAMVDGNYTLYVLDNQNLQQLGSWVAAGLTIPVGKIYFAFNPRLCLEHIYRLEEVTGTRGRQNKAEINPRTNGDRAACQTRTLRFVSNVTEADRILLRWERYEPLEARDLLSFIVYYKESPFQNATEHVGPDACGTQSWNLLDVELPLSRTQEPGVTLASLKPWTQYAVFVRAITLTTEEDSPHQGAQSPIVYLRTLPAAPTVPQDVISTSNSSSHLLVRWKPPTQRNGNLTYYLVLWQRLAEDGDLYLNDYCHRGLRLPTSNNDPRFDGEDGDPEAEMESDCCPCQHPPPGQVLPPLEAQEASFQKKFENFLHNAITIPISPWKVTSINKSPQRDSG
Insulin receptor-related protein (Homo sapiens), sequence (P14616 747-1297 limits assumed): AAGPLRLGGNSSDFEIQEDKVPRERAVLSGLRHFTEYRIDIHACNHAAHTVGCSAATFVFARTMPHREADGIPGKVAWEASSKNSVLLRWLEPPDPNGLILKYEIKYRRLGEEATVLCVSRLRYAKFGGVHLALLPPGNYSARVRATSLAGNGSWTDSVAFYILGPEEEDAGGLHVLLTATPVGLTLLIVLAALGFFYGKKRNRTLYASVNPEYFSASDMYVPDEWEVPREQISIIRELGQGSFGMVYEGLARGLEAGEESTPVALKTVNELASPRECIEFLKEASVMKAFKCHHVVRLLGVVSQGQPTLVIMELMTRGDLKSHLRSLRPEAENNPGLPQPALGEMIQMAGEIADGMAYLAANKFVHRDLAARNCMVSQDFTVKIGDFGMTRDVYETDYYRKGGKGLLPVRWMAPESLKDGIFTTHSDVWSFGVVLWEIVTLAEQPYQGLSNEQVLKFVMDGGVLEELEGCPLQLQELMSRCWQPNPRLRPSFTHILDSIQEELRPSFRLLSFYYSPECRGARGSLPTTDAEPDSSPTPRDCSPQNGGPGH
Mitogen-activated protein kinase kinase kinase 7 (Homo sapiens), sequence (O43318 whole entry, the tested form may be a part): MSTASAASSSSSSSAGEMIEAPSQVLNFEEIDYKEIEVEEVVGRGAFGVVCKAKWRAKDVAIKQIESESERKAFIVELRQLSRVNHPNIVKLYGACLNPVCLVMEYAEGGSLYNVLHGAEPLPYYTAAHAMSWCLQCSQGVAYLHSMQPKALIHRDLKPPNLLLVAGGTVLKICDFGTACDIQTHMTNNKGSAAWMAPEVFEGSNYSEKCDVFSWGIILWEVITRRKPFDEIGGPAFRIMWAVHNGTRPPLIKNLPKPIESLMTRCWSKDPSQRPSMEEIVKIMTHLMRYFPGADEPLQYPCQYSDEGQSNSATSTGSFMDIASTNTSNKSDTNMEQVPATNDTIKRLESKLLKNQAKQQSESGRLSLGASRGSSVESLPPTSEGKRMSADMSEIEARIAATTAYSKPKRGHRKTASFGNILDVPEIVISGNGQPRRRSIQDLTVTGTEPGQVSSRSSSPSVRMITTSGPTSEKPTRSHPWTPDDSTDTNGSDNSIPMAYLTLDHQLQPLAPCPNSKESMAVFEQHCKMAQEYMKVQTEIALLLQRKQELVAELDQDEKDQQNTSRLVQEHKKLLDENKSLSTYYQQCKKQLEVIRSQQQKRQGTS
Testis-specific serine/threonine-protein kinase 2 (Homo sapiens), sequence (Q96PF2 whole entry): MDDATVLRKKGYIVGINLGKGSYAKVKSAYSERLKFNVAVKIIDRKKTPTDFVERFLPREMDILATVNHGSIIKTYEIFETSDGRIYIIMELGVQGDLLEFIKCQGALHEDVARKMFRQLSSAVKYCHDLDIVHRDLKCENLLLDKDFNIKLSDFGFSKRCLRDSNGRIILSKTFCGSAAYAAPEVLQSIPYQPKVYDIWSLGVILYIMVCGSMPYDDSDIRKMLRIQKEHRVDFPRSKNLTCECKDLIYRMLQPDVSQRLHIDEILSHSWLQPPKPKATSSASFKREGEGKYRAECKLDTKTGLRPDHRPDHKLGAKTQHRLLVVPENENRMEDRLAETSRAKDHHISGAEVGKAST
Histone acetyltransferase KAT2A, sequence (Q92830 2-837 limits assumed): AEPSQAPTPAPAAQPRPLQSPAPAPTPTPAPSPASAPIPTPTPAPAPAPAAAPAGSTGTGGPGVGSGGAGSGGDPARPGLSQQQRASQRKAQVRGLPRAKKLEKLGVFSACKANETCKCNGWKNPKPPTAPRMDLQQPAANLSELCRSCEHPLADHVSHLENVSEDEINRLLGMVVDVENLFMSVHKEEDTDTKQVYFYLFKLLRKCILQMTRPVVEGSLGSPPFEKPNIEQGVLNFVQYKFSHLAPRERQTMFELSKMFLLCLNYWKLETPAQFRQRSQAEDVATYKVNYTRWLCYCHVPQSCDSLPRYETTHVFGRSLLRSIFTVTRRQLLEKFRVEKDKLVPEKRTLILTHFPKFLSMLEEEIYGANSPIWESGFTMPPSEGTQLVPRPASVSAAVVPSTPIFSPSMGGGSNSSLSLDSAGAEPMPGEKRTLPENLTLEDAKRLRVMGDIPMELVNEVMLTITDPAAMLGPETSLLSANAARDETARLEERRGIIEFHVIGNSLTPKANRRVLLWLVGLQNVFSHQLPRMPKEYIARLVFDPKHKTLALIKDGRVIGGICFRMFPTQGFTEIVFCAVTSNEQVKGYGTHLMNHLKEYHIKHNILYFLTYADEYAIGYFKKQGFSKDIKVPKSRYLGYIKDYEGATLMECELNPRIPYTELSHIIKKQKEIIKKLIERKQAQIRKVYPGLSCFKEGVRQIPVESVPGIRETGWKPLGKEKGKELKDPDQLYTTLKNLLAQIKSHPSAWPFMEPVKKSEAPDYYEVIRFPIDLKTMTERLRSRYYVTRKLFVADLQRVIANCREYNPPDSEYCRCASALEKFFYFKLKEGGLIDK

For orientation: ΔTm means the shift of the melting midpoint relative to a reference. Regarding `CN1C[C@H](Nc2nc3cc[nH]c3c(=O)n2C)C[C@H](c2ccc3c(c2)OCCO3)C1`, the inhibition entry (in [1]; in experiment [2]; in experiment [3]; in experiment [4]; in the experiment filed under Mus musculus; in [5]) was “inactive” in each case. Besides, the inhibition entry (in experiment [6]; in experiment [7]; in experiment [8]; in experiment [9]; in [10]; in the experiment filed under Homo sapiens) was “inactive” in each case. Besides, the inhibition entry in experiment [11], in experiment [12], in [13], in [14], in [15] and in experiment [16] was “inactive” each time. The inhibition entry in experiment [17], in experiment [18] and in [19] was “inactive” each time. The ΔTm in [20] amounted to 7.3 °C.
